Holding throughout (format): ADME
Holding throughout (details): recombinant enzyme

The target of data set [1] is T1, UDP-glucuronosyltransferase 2A1 (Homo sapiens, UniProt P0DTE4).
T1 sequence (P0DTE4 whole entry): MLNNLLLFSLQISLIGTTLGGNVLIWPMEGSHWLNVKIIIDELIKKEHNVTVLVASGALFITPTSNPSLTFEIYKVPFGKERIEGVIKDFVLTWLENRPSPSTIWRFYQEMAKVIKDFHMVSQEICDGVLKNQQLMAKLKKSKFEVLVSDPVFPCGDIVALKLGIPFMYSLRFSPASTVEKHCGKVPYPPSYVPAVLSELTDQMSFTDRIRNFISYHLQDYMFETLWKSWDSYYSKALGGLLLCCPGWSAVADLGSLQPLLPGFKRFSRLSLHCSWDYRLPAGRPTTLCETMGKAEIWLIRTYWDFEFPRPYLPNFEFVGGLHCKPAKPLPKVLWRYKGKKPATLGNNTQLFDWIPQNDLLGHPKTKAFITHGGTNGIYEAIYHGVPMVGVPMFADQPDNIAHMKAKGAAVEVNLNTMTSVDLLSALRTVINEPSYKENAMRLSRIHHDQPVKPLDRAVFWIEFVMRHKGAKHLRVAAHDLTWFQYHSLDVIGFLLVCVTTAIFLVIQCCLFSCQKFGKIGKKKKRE
The data set is described as follows: Drug metabolism assessed as recombinant human C-terminal His-tagged UGT2A1-mediated 17-epiestriol-16-glucuronide formation at 200 uM after 15 to 60 mins by HPLC analysis in presence of UDPGA. The method, boiled down:
(§1)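 Screening at a single substrate concentration of 200 μM, in triplicate. The reaction used 5 or 50 µg of UGT-enriched insect cell membranes in 50 mM phosphate pH 7.4 with 10 mM MgCl₂ and 5 mM UDPGA, 10% final DMSO. Incubation was 15–60 min at 37°C. Perchloric acid stopped the reaction and supernatants were analysed by HPLC. Controls lacked UDPGA. Rates were normalized to relative UGT expression level.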

For data set [2], the target named is T2, UDP-glucuronosyltransferase 2B4 (Homo sapiens, UniProt P06133).
T2 sequence (P06133 whole entry): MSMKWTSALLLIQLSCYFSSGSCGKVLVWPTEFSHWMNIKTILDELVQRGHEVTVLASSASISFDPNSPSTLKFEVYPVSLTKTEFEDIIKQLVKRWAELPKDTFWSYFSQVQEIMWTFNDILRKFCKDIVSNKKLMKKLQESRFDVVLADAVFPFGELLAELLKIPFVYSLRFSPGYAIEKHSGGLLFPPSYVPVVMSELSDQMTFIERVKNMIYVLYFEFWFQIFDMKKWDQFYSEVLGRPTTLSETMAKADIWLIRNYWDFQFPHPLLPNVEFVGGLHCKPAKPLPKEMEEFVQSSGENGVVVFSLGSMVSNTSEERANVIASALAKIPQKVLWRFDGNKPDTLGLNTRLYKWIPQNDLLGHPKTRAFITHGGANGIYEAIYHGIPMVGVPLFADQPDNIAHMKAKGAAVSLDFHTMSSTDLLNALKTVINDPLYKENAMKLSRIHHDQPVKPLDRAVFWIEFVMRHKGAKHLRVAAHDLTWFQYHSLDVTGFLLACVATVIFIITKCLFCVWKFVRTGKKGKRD
As to the kind of experiment: Drug metabolism assessed as recombinant human C-terminal His-tagged UGT2B4-mediated 16-epiestriol-16-glucuronide formation after 15 to 60 mins by Michaelis-Menten equation analysis in presence of UDPGA.

Data set [3] has as its target T3, UDP-glucuronosyltransferase 1A10 (Homo sapiens, UniProt Q9HAW8).
T3 sequence (Q9HAW8 whole entry): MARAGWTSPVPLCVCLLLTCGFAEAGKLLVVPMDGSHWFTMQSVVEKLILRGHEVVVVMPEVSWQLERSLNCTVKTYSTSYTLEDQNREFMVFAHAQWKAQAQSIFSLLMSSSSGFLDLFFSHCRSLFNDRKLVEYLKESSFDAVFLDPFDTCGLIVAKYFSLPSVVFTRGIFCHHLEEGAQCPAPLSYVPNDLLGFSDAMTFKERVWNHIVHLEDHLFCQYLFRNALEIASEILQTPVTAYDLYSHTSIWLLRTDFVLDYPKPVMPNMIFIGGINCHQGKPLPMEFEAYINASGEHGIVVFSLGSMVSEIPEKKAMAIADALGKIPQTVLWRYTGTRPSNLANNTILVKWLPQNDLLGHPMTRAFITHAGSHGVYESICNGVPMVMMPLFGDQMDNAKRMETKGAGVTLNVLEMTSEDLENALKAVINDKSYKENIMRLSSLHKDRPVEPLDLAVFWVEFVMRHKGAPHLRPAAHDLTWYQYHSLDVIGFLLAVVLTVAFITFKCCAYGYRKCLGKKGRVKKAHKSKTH
As to the kind of experiment: Drug metabolism assessed as recombinant human C-terminal His-tagged UGT1A10-mediated estriol-3-glucuronide formation after 15 to 60 mins by Michaelis-Menten equation analysis in presence of UDPGA. In a few lines: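 For kinetics, the aglycone ranged from 0.2 to 300 μM in DMSO (10% final) with 5 mM UDPGA, 10 mM MgCl₂ and 50 mM phosphate pH 7.4. Enzyme was UGT-enriched insect cell membranes. Incubation was 15–60 min at 37°C, in triplicate, keeping substrate consumption ≤10%. Products were measured by HPLC and fitted to Michaelis-Menten. Rates were normalized to expression level.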

For data set [4], the target named is T4, UDP-glucuronosyltransferase 2B17 (Homo sapiens, UniProt O75795).
T4 sequence (O75795 whole entry): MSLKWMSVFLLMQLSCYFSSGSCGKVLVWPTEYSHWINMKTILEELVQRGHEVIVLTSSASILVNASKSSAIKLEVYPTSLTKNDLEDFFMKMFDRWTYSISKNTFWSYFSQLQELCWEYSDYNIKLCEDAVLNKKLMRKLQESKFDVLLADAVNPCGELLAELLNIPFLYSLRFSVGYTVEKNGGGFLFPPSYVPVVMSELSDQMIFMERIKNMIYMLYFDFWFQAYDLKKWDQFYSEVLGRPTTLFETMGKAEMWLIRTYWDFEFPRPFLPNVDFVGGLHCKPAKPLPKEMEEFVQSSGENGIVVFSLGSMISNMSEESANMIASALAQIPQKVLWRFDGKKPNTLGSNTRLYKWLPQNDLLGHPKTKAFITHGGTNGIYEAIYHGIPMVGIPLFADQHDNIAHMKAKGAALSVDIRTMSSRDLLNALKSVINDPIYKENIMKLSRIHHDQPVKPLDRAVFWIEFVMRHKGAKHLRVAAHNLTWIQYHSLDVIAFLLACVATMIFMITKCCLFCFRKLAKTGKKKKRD
As to the kind of experiment: Drug metabolism assessed as recombinant human C-terminal His-tagged UGT2B17-mediated 13-epiestradiol-3-glucuronide formation at 200 uM after 15 to 60 mins by HPLC analysis in presence of UDPGA. The method, boiled down: as §1

The structures appear in SMILES notation.

On to `C[C@]12CC[C@@H]3c4ccc(O)cc4CC[C@H]3[C@@H]1C[C@@H](O)[C@H]2O`, for which the Drug metabolism entry in data set [1] is given as “metabolite_detected”.
Take `C[C@]12CC[C@@H]3c4ccc(O)cc4CC[C@H]3[C@@H]1C[C@H](O)[C@@H]2O` [EPIESTRIOL]: the Drug metabolism in data set [2] was determined as 5 pmol/min/mg.
As to `C[C@]12CC[C@@H]3c4ccc(O)cc4CC[C@H]3[C@@H]1C[C@@H](O)[C@@H]2O` [ESTRIOL], the Drug metabolism in data set [3] was 840 pmol/min/mg.
Consider `C[C@@]12CC[C@@H]3c4ccc(O)cc4CC[C@H]3[C@@H]1CC[C@@H]2O`, for which the Drug metabolism entry in data set [4] is “metabolite_detected”.

The values are drawn from ChEMBL document CHEMBL3525985, “Regiospecificity and stereospecificity of human UDP-glucuronosyltransferases in the glucuronidation of estriol, 16-epiestriol, 17-epiestriol, and 13-epiestradiol” (Drug Metab Dispos, 2013).
